Test results from ChEMBL document CHEMBL1156731, “Antifungal activity of synthetic di(hetero)arylamines based on the benzo[b]thiophene moiety” (2008).
≈ marks a conversion by molar mass, not a printed value. Calls of active or inactive are those of the source. No cut-off for these calls is given here.

Key:
[1] = system: Pichia kudriavzevii; experiment: Antifungal activity against Candida krusei ATCC 6258 after 48 hrs by broth macrodilution method; format: functional; details: ATCC 6258, 48 h
Procedure, shortened: (§1)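 Yeasts grown 1 day on SDA at 37 °C, subcultured, suspended in saline and diluted in MOPS-buffered RPMI 1640 (pH 7.0) to 1-2 × 10^3 CFU/mL. Broth macrodilution per CLSI M27-A2, twofold dilutions 200-0.8 µg/mL (DMSO ≤2% final), aerobic, 37 °C, 48 h. MIC = 80% turbidity reduction vs drug-free control; MFC from SDA subculture at 37 °C. Three independent experiments in duplicate.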

[2] = system: Epidermophyton floccosum; experiment: Antifungal activity against Epidermophyton floccosum FF9 after 5 days by broth macrodilution method; format: functional; details: 120 h
Procedure, shortened: (§2)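 Dermatophytes grown 5 days on SDA at 30 °C, subcultured. Conidial suspensions in saline were adjusted in MOPS-buffered RPMI 1640 (pH 7.0) to 1-2 × 10^4 CFU/mL. Macrodilution adapted from CLSI M38-A with 200-0.8 µg/mL twofold dilutions (DMSO ≤2%), incubated at 30 °C for 5 days. MIC at 80% turbidity reduction vs control; MFC by SDA subculture at 30 °C. Triplicate experiments in duplicate.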

[3] = system: Candida albicans; experiment: Inhibition of germ tube formation in Candida albicans ATCC 10231 after 3 hrs by hemocytometer; format: functional, organism-based
Procedure, shortened: (§3)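 Overnight SDA cultures (37 °C) were suspended in NYP medium (N-acetylglucosamine 10^-3 mol/L, YNB 3.35 g/L, proline 10^-3 mol/L, NaCl 4.5 g/L, pH 6.7) at (1.0 ± 0.2) × 10^6 CFU/mL. Compound added at 1/2, 1/4 and 1/8 MIC (1% DMSO final), 3 h at 37 °C. 100 cells counted by hemocytometer; germ tube at least blastospore diameter, pseudohyphae excluded. Mean ± SD, three experiments.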

[4] = system: Aspergillus flavus; experiment: Antifungal activity against Aspergillus flavus F44 after 3 days by broth macrodilution method; format: functional; details: 72 h
Procedure, shortened: (§4)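 Aspergillus inoculum from 3-day SDA subcultures at 30 °C; conidial suspension in 0.85% saline, diluted in RPMI 1640 (L-glutamine, no bicarbonate, 0.165 M MOPS, pH 7.0) to 1-2 × 10^4 CFU/mL. Twofold dilutions 200-0.8 µg/mL from DMSO stock (final DMSO ≤2%); macrodilution per CLSI M38-A, 30 °C, 3 days. MIC = lowest concentration giving 80% turbidity reduction vs drug-free control; MFC by subculture on SDA. Three independent experiments in duplicate.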

[5] = system: Candida albicans; experiment: Antifungal activity against Candida albicans D5 after 48 hrs by broth macrodilution method; format: functional; procedure, shortened: as §1
[6] = system: Nannizzia gypsea; experiment: Antifungal activity against Microsporum gypseum FF3 after 5 days by broth macrodilution method; format: functional; details: 120 h; procedure, shortened: as §2
[7] = system: Trichophyton mentagrophytes; experiment: Antifungal activity against Trichophyton mentagrophytes FF7 after 5 days by broth macrodilution method; format: functional; details: 120 h; procedure, shortened: as §2
[8] = system: Trichophyton rubrum; experiment: Antifungal activity against Trichophyton rubrum FF5 after 5 days by broth macrodilution method; format: functional; details: 120 h; procedure, shortened: as §2
[9] = system: Candida albicans; experiment: Inhibition of germ tube formation in Candida albicans M1 after 3 hrs by hemocytometer; format: functional, organism-based; procedure, shortened: as §3
[10] = system: Candida albicans; experiment: Antifungal activity against Candida albicans ATCC 10231 after 48 hrs by broth macrodilution method; format: functional; details: ATCC 10231, 48 h; procedure, shortened: as §1
[11] = system: Aspergillus fumigatus; experiment: Antifungal activity against Aspergillus fumigatus ATCC 46645 assessed as red fluorescence stained with FUN1 by flow cytometry; format: functional, organism-based
Procedure, shortened: (§5)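 Conidia from 4–7-day SDA cultures suspended in water with 0.01% Tween 80 at (2.0 ± 0.2) × 10^6 CFU/mL. Exposed to twofold dilutions 256 to one µg/mL at 35 °C, water bath with agitation, 3, 4 and 24 h. FUN-1 0.5 µM (20 min, 35 °C, FL2) or PI 1 µg/mL (1 h, 35 °C, FL3); ≥7500 events; positive-cell marker set at ≤5% of drug-free controls.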

[12] = system: Candida albicans; experiment: Inhibition of germ tube formation in Candida albicans D5 after 3 hrs by hemocytometer; format: functional, organism-based; procedure, shortened: as §3
[13] = system: Candida albicans; experiment: Antifungal activity against Candida albicans ATCC 10231 assessed as red fluorescence stained with FUN1 by flow cytometry; format: functional
Procedure, shortened: (§6)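 Overnight SDA cells suspended in RPMI 1640 at (2.0 ± 0.2) × 10^6 CFU/mL. Twofold dilutions 256 to one µg/mL applied at 35 °C, humid, no agitation, 2, 4 and 24 h. Washed; FUN-1 0.5 µM in PBS/2% glucose (20 min, 35 °C, FL2) or PI 1 µg/mL with 0.125% deoxycholate (~10 min, room temperature, FL3). ≥7500 events; marker included ≤5% of drug-free control cells.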

[14] = system: Aspergillus fumigatus; experiment: Antifungal activity against Aspergillus fumigatus ATCC 46645 after 3 days by broth macrodilution method; format: functional; details: ATCC 46645, 72 h; procedure, shortened: as §4
[15] = system: Aspergillus fumigatus; experiment: Antifungal activity against Aspergillus fumigatus ATCC 46645 assessed as red fluorescence stained with PI by flow cytometry; format: functional; procedure, shortened: as §5
[16] = system: Candida albicans; experiment: Antifungal activity against Candida albicans ATCC 10231 assessed as red fluorescence stained with PI by flow cytometry; format: functional; procedure, shortened: as §6
[17] = system: Nakaseomyces glabratus; experiment: Antifungal activity against Candida glabrata D10R after 48 hrs by broth macrodilution method; format: functional
Procedure, shortened: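 Broth macrodilution per CLSI M27-A2 (minor modifications). Inoculum 1-2 × 10^3 CFU/mL in RPMI 1640 with L-glutamine, MOPS-buffered 0.165 M, pH 7.0. Twofold dilutions 200-0.8 µg/mL from DMSO stock (final DMSO ≤2%). Aerobic, 37 °C, 48 h. MIC = lowest concentration giving 80% turbidity reduction versus drug-free control. Three independent experiments in duplicate.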

[18] = system: Aspergillus niger; experiment: Antifungal activity against Aspergillus niger ATCC 16404 after 3 days by broth macrodilution method; format: functional; details: ATCC 16404, 72 h; procedure, shortened: as §4
[19] = system: Microsporum canis; experiment: Antifungal activity against Microsporum canis FF1 after 5 days by broth macrodilution method; format: functional; details: 120 h; procedure, shortened: as §2
[20] = system: Candida tropicalis; experiment: Antifungal activity against Candida tropicalis ATCC 13803 after 48 hrs by broth macrodilution method; format: functional; details: ATCC 13803, 48 h; procedure, shortened: as §1

Row | Compound | MFC [1] | MIC [1] | MFC [2] | MIC [2] | MFC [4] | MIC [4] | MFC [5] | MIC [5] | MFC [6] | MIC [6] | MFC [7] | MIC [7] | MFC [8] | MIC [8] | MFC [10] | MIC [10] | MFC [14] | MIC [14] | MFC [17] | MIC [17] | also measured
1 | c1cncc(Nc2csc3ccccc23)c1 | > 100 µg/mL | 100 µg/mL (≈ 442 µM) | > 12.5 µg/mL | 12.5 µg/mL (≈ 55.2 µM) | 100 µg/mL (≈ 442 µM) | 50 µg/mL (≈ 221 µM) | > 50 µg/mL | 50 µg/mL (≈ 221 µM) | > 12.5 µg/mL | 12.5 µg/mL (≈ 55.2 µM) | > 12.5 µg/mL | 12.5 µg/mL (≈ 55.2 µM) | 12.5 µg/mL (≈ 55.2 µM) | 3.13 µg/mL (≈ 13.8 µM) | 100 µg/mL (≈ 442 µM) | 50 µg/mL (≈ 221 µM) | > 50 µg/mL | 25 µg/mL (≈ 110 µM) | > 50 µg/mL | 50 µg/mL (≈ 221 µM) | Activity [3]: Active; Activity [9]: Active; Activity [11]: Active; Activity [12]: Active; Activity [13]: 60%; Activity [15]: 40%; Activity [16]: 40%; MFC [18]: > 100 µg/mL; MIC [18]: 50 µg/mL (≈ 221 µM); MFC [19]: > 12.5 µg/mL; MIC [19]: 12.5 µg/mL (≈ 55.2 µM); MFC [20]: > 100 µg/mL; MIC [20]: 100 µg/mL (≈ 442 µM)
2 | CCOC(=O)c1sc2ccccc2c1Nc1ccc(OC)cc1OC | > 200 µg/mL | > 200 µg/mL | > 200 µg/mL | > 200 µg/mL | > 200 µg/mL | > 200 µg/mL | > 200 µg/mL | > 200 µg/mL | > 200 µg/mL | > 200 µg/mL | > 200 µg/mL | > 200 µg/mL | > 200 µg/mL | > 200 µg/mL | > 200 µg/mL | > 200 µg/mL | > 200 µg/mL | > 200 µg/mL | > 200 µg/mL | > 200 µg/mL | MFC [18]: > 200 µg/mL; MIC [18]: > 200 µg/mL; MFC [19]: > 200 µg/mL; MIC [19]: > 200 µg/mL; MFC [20]: > 200 µg/mL; MIC [20]: > 200 µg/mL
3 | CCOC(=O)c1sc2ccccc2c1Nc1ccc(OC)cc1 | > 200 µg/mL | > 200 µg/mL | > 200 µg/mL | > 200 µg/mL | > 200 µg/mL | > 200 µg/mL | > 200 µg/mL | > 200 µg/mL | > 200 µg/mL | > 200 µg/mL | > 200 µg/mL | > 200 µg/mL | > 200 µg/mL | > 200 µg/mL | > 200 µg/mL | > 200 µg/mL | > 200 µg/mL | > 200 µg/mL | > 200 µg/mL | > 200 µg/mL | MFC [18]: > 200 µg/mL; MIC [18]: > 200 µg/mL; MFC [19]: > 200 µg/mL; MIC [19]: > 200 µg/mL; MFC [20]: > 200 µg/mL; MIC [20]: > 200 µg/mL
4 | CCOC(=O)c1sc2ccccc2c1Nc1ccc(O)cc1 | > 200 µg/mL | > 200 µg/mL | 12.5 µg/mL (≈ 39.9 µM) | 3.13 µg/mL (≈ 9.99 µM) | > 200 µg/mL | > 200 µg/mL | > 200 µg/mL | > 200 µg/mL | 12.5 µg/mL (≈ 39.9 µM) | 6.25 µg/mL (≈ 19.9 µM) | 6.25 µg/mL (≈ 19.9 µM) | 6.25 µg/mL (≈ 19.9 µM) | 6.25 µg/mL (≈ 19.9 µM) | 6.25 µg/mL (≈ 19.9 µM) | > 200 µg/mL | > 200 µg/mL | > 200 µg/mL | > 200 µg/mL | > 200 µg/mL | > 200 µg/mL | MFC [18]: > 200 µg/mL; MIC [18]: > 200 µg/mL; MFC [19]: 1.56 µg/mL (≈ 4.98 µM); MIC [19]: 1.56 µg/mL (≈ 4.98 µM); MFC [20]: > 200 µg/mL; MIC [20]: > 200 µg/mL
5 | CCOC(=O)c1sc2ccccc2c1Nc1cccnc1 | > 200 µg/mL | > 200 µg/mL | > 50 µg/mL | 6.25 µg/mL (≈ 20.9 µM) | > 200 µg/mL | > 200 µg/mL | > 200 µg/mL | > 200 µg/mL | > 50 µg/mL | 6.25 µg/mL (≈ 20.9 µM) | > 50 µg/mL | 3.13 µg/mL (≈ 10.5 µM) | > 50 µg/mL | 3.13 µg/mL (≈ 10.5 µM) | > 200 µg/mL | > 200 µg/mL | > 200 µg/mL | > 200 µg/mL | > 200 µg/mL | > 200 µg/mL | MFC [18]: > 200 µg/mL; MIC [18]: > 200 µg/mL; MFC [19]: > 50 µg/mL; MIC [19]: 3.13 µg/mL (≈ 10.5 µM); MFC [20]: > 200 µg/mL; MIC [20]: > 200 µg/mL
